# pPAFAH inh: pPAFAH (human) enzyme inhibition | 1.5% of 330,000 active | inhibition, % at 3.39 µM | recombinant pPAFAH, FP-rhodamine probe fluorescence polarization;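 active = inhibition above the mean inhibition across the screen plus 3 SD, cut at about 25% in these data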;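 note: inhibitors block binding of the rhodamine activity-based probe so polarization drops; 0% = enzyme with DMSO and 100% = wells lacking pPAFAH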
# Target sequence (Q13093 whole entry, looked up): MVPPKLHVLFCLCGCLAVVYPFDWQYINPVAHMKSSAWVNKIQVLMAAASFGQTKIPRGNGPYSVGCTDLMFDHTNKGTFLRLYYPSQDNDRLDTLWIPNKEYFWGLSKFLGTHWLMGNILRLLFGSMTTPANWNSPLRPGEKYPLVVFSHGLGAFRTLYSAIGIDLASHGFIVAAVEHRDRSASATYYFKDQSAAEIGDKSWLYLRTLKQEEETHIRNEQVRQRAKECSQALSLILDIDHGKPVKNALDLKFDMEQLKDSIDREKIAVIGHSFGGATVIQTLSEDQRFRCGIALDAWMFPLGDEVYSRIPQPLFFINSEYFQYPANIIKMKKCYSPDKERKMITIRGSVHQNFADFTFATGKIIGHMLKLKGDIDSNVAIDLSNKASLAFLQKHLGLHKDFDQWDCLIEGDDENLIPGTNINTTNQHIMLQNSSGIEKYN
# PAFAH1B3 FP inh: PAFAH1B3 (human) inhibition; Q15102; recombinant PAFAH1B3, FP-rhodamine probe, fluorescence polarization; inhibition, % at 3.39 µM; 0.28% of 340,000 active; AID 492972;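 active = inhibition above the screen-wide average of all tested compounds plus 3 SD, cut at about 25% in these data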;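 note: 0% = enzyme with DMSO only and 100% = wells lacking PAFAH1B3 protein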
# UCH37 inh: blocks the human deubiquitinase UCH37 | Q9Y5K5 | purified proteasome/UCH37, Ub-AMC cleavage fluorescence | inhibition, % (test concentration not listed) | 0.33% of 330,000 active;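 active = mean inhibition over replicate wells above about 20%, limit read from the data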;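 note: 0% = compound-free wells with enzyme and 100% = wells lacking proteasome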
#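 system = Proteasome-associated human UCH37 deubiquitinase | amount = 0.15 nM proteasome as dispensed | medium = pH 7.4 Tris-HCl (50 mM) with ovalbumin, ATP-MgCl2, DTT | incubation = 30 min preincubation with enzyme, 25 min cleavage at room temperature | detection = AMC fluorescence 355/460 nm | read-out basis = percent inhibition | controls = no-proteasome and no-compound wells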
# NR3A LBD binder: modulates the human NR3A ligand-binding domain; NR3A LBD differential scanning fluorimetry, Tm shift; 0% = protein alone, 100% = glycine-bound protein; Tm shift relative to glycine control, % at 25 µM; 2.5% of 340,000 active; AID 1259313;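 active = melting temperature shift of at least 10% of the positive control shift, at one fixed dose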
# PAFAH2 inh: PAFAH2 (human) inhibition | inhibition, % at 3.39 µM | recombinant PAFAH2, FP-rhodamine activity probe, fluorescence polarization | AID 492956 | Q99487 | 0.99% of 340,000 active;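 active = inhibition above the mean over all tested compounds plus 3 SD, cut at about 30% in these data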;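 note: inhibitors block probe labeling of enzyme so polarization drops; 0% = enzyme with DMSO and 100% = wells lacking PAFAH2 protein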
# PAFAH1B2 inh: inhibitors of human PAFAH1B2; recombinant PAFAH1B2, FP-rhodamine activity probe, fluorescence polarization; inhibition, % at 3.39 µM; 1.2% of 340,000 active; AID 492953;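 active = inhibition above the mean of all tested compounds plus 3 SD, cut at about 24% in these data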;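 note: 0% = enzyme with DMSO and 100% = wells lacking PAFAH1B2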
# An asterisk follows results filed as active; i = inactive; nt = not tested or not shown. A selection: hits, their analogues and other compounds. The true share with any hit is near 4.8%.
SMILES,pPAFAH inh,PAFAH1B3 FP inh,UCH37 inh,NR3A LBD binder,PAFAH2 inh,PAFAH1B2 inh
CC1CCN(S(=O)(=O)c2ccc(C(=O)N(C)C3CCS(=O)(=O)C3)cc2)CC1 (centres undefined),-7,7,2,-1,-2,13
Cc1ccc2c(c1)C1C=CCC1C(C(=O)O)N2 (centres undefined),61*,nt,nt,nt,nt,nt
Cc1cccc2c1OCCC2=NNC(=O)COc1ccccc1Cl,nt,nt,-1,nt,nt,nt
CCC(=O)Nc1ccc(Br)cn1,-2,8,4,233*,7,6
O=C(CSc1nc(-c2cccs2)cc(C(F)(F)F)n1)Nc1cc(OCC(F)(F)F)cc([N+](=O)[O-])c1,-1,3,6,15*,-12,-7
O=[N+]([O-])c1ccc(NN=Cc2ccc(O)cc2O)nc1,nt,7,1,27*,-4,4
CCn1cc(Br)c(C(=O)NC(=S)Nc2ccc(C(=O)OC)cc2)n1,2,9,-2,12*,-1,5
CN(C)CCC=C1c2ccccc2C=Cc2ccccc21,2,6,-4,-1,-6,0
CC(NC(=O)COC(=O)c1ccc(N(C)C)cc1)c1ccccc1 (centres undefined),33*,3,2,-1,79*,7
COc1ccc(Cl)cc1Nc1ncnc2sc(C)c(S(=O)(=O)N3CCC(C)CC3)c12,-1,-21,-96,10*,-6,-3
CCOc1ccc2nc(NC(=O)NC3CCCCC3)sc2c1,4,-1,nt,18*,11,2
Cc1ccccc1Nc1nc(NCc2ccco2)c2ccccc2n1,-2,-1,-51,-4,6,0
O=C(CCN1C(=O)/C(=C\C=C\c2ccccc2)SC1=S)Nc1ccccc1C(=O)O,30*,8,11,2,9,5
O=C(CC1Sc2ncnn2C1=O)Nc1ccc(Cl)cc1 (centres undefined),10,nt,7,-3,nt,nt
Cc1cc(C)cc(NC(=O)C2CCN(S(=O)(=O)c3ccc4c(c3)NC(=O)C(C)S4)CC2)c1 (centres undefined),-3,9,4,3,-11,2
O=C(Cc1n[nH]c(=O)[nH]c1=O)NN=Cc1cccc(O)c1,nt,nt,0,nt,nt,nt
C(=C/c1nccc2c1[nH]c1ccccc12)/c1ccc2c(c1)OCO2,nt,9,-273,13*,-9,2
COc1cc(C=NNC(N)=O)ccc1OCC(=O)Nc1ccc(C)c(C)c1,nt,nt,1,nt,nt,nt
O=C(CN1CCSCC1)NN=Cc1ccc(F)c(F)c1,nt,nt,-1,nt,nt,nt
Cc1cc(C)nc(NC(=NCCc2c[nH]c3ccccc23)NC(=O)Nc2ccccc2)n1,1,-8,3,10*,-12,-5
COc1ccc2[nH]c(O)c(N=NC(=O)Cc3cccs3)c2c1,25*,13,6,-4,12,14
COC(=O)c1cc(NC(=O)CSc2nncn2C)cc(C(=O)OC)c1,10,2,-1,11*,0,5
COCc1cc(C)nc(OCC(=O)NN=Cc2ccc(-c3cc([N+](=O)[O-])ccc3Cl)o2)c1C#N,nt,nt,2,nt,nt,nt
N#CC1=C(N)N2C(=C(C#N)C1c1ccccc1)Sc1ccccc12 (centres undefined),-2,nt,nt,nt,nt,nt
CC(CC(=O)Nc1ccc2c(c1)OCCO2)=NNC(=O)COc1cccc(C)c1,nt,nt,0,nt,nt,nt
SMILES,pPAFAH inh,PAFAH1B3 FP inh,UCH37 inh,NR3A LBD binder,PAFAH2 inh,PAFAH1B2 inh
COc1cccc(-c2cc(C(=O)Nc3ccc4c(c3)OCO4)no2)c1,3,5,-50,15*,13,7
Cc1cccc(NC(=O)CN2C(=O)S/C(=C\c3ccc(O)c([N+](=O)[O-])c3)C2=O)c1,29*,26*,16,1,27,7
COc1ccc(CC(=O)NCC(=O)NN=Cc2sccc2C)cc1,nt,nt,2,nt,nt,nt
CNc1cc(N2CCN(S(=O)(=O)N(C)C)CC2)ccc1[N+](=O)[O-],4,6,11,10*,1,6
O=C(Nc1nccs1)c1cccc(N2C(=O)C3C4C=CC(C4)C3C2=O)c1 (centres undefined),2,6,29*,0,0,5
Cc1cc(C)c(S(=O)(=O)N2CCCC(C(=O)NCc3ccncc3)C2)c(C)c1 (centres undefined),2,-3,0,-1,3,5
CC(=NNc1cccc2cccnc12)c1ccccc1O,nt,nt,6,nt,nt,nt
CCC(C)(C)n1nnnc1C(c1ccc(O)c(OC)c1)N1CCN(c2nc3ccccc3s2)CC1 (centres undefined),-2,6,4,-23,-10,3
COc1ccc(C(=O)NN=C2SCC(=O)N2Cc2ccc3c(c2)OCO3)c(OC)c1,nt,nt,2,nt,nt,nt
S=c1[nH]nc(Cc2ccccc2)n1-c1cccc2ccccc12,4,-6,1,0,2,28*
CN(CC(=O)Nc1ccc(Cl)cc1)CC(=O)Nc1ccc(C(N)=O)cc1,0,4,2,-9,8,8
CN(C(=O)c1cccc(NC(=O)Cc2ccc(NC(=O)C3CCN(S(=O)(=O)c4cccc([N+](=O)[O-])c4)CC3)cc2)c1)C1CCCC1,nt,-5,1,9,-4,-10
O=C(N=Nc1c(O)n(Cc2ccccc2)c2ccccc12)c1cc2ccccc2cc1O,11,3,14,13*,3,5
CCSc1nnc(NC(=O)c2ccc(S(=O)(=O)N(C)C)cc2)s1,2,9,-3,2,-1,0
O=C(CSc1nnc(CNC(=O)c2cccs2)o1)Nc1cccc(C(F)(F)F)c1,3,4,0,-8,4,26*
COc1cc(C(=O)NCC(=O)N/N=C/c2ccc(-c3ccc([N+](=O)[O-])cc3)o2)cc(OC)c1OC,10,-1,nt,14*,2,3
COc1cc(/C=C2\SC(=Nc3ccccc3OC)NC2=O)ccc1O,12,5,11,-6,12,-3
O=C(NN=C/C=C/c1ccccc1)c1n[nH]c2c1CCC2,nt,nt,2,nt,nt,nt
NC(Cn1nnc(-c2ccccc2)n1)=NO,nt,nt,3,nt,nt,nt
CC(=O)Nc1cccc(-c2csc(Nc3ccc(Cl)cn3)n2)c1,16,16,-2,14*,-6,10
CC(C)Oc1cc(NC(=O)CS(=O)CC(=O)Nc2cccc(C(F)(F)F)c2)c(Cl)cc1Cl (centres undefined),-6,-20,1,26*,-22,1
Cc1ccc(C(=O)CC(SCC(=O)O)c2ccc([N+](=O)[O-])cc2)cc1 (centres undefined),-3,-2,2,0,2,-2
Cc1cc(=O)oc2c3c(cc(OCC(=O)NCCC(=O)O)c12)OC(C)(C)CC3,nt,0,i,0,-2,-2
CCOC(=O)C1CCN(C(=O)COC(=O)/C=C/c2cccc(OC)c2OC)CC1,-1,5,-2,15*,6,6
O=C(Nc1ccc(Cl)cc1)c1ccc(-n2cccn2)c([N+](=O)[O-])c1,10,-2,2,23*,-6,-6

# Bioassay records from PubChem.
